Test results reported in ChEMBL document CHEMBL1148740, “Synthesis and SAR investigations for novel melanin-concentrating hormone 1 receptor (MCH1) antagonists Part 1. The discovery of arylacetamides as viable replacements for the dihydropyrimidinone moiety of an HTS hit” (J Med Chem, 2007).

Legend:
[1] = biological target: T1, Melanin-concentrating hormone receptor 1 (Rattus norvegicus, UniProt P97639); assay: Displacement of [3H]SNAP 7941 from rat MCHR1 expressed in HEK293 cells; assay type: cell-based
In short: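 Membranes from PEAK-RAPID HEK293 cells transiently transfected with rat MCH1 were incubated with varying concentrations of [3H]SNAP-7941. Buffer was 50 mM Tris, 10 mM MgCl2, 0.16 mM PMSF, 1 mM 1,10-phenanthroline, 0.2% BSA, pH 7.4; incubation 25 °C, 90 min. Ki is the mean ± SEM of n = 3.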

[2] = biological target: T1, Melanin-concentrating hormone receptor 1; assay: Antagonist activity at rat MCHR1 expressed in HEK293 cells assessed as effect on calcium mobilization; assay type: functional, cell-based
In short: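 HEK293 cells stably expressing rat MCH1 were seeded for 16 h, loaded with 1.5 µM Fluo4 in HBSS for 60 min, washed, and preincubated 20 min with a range of test concentrations. They were then challenged with 30 nM MCH peptide. Calcium-driven fluorescence was read on a FLIPR, and IC50 came from nonlinear curve fitting.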

[3] = Drug level in Sprague-Dawley rat brain at 10 mg/kg, po after 4 hrs; assay type: ADME, organism-based; parameters: dose 10 mg/kg, route oral; conditions: read-out: Drug uptake
In short: (§1)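 Femoral-artery-cannulated male Sprague-Dawley rats (300-350 g), n = 3, were given 10 mg/kg orally in vehicle. Blood was drawn predose and at 1, 2 and 4 h; brains were collected at 4 h and stored at -80 °C. Plasma or brain homogenate was pooled from three rats per time point, protein-precipitated and analysed by LC/MS/MS. Quantitation limits were 2 ng/mL plasma and 2 ng/g brain.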

[4] = Drug level in Sprague-Dawley rat plasma at 10 mg/kg, po after 1 hr; assay type: ADME, organism-based; parameters: dose 10 mg/kg, route oral; in short: as §1
[5] = Drug level in Sprague-Dawley rat plasma at 10 mg/kg, po after 2 hrs; assay type: ADME, organism-based; parameters: dose 10 mg/kg, route oral; in short: as §1
[6] = Drug level in Sprague-Dawley rat plasma at 10 mg/kg, po after 4 hrs; assay type: ADME, organism-based; parameters: dose 10 mg/kg, route oral; in short: as §1
[7] = Plasma clearance in Sprague-Dawley rat at 2 mg/kg, po and 1 mg/kg, iv; assay type: ADME, organism-based
In short: (§2)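 Male Sprague-Dawley rats (200-250 g), n = 2, received 1 mg/kg iv, then 2 mg/kg orally in the same rat 24 h later. Plasma was taken from sampled blood by centrifugation and analysed by turbulent-flow LC/MS/MS. For blood/plasma distribution, blood was spiked at 109 ng/mL. Parameters came from plasma concentration-time profiles.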

[8] = Half life in Sprague-Dawley rat at 2 mg/kg, po and 1 mg/kg, iv; assay type: ADME, organism-based; conditions: in vivo; in short: as §2
[9] = Bioavailability in Sprague-Dawley rat at 2 mg/kg, po and 1 mg/kg, iv; assay type: ADME, organism-based; conditions: in vivo; in short: as §2
[10] = Volume of distribution in Sprague-Dawley rat at 2 mg/kg, po and 1 mg/kg, iv; assay type: ADME, organism-based; conditions: in vivo, read-out: Vss; in short: as §2
[11] = Tmax in Sprague-Dawley rat at 2 mg/kg, po and 1 mg/kg, iv; assay type: ADME, organism-based; conditions: in vivo; in short: as §2
[12] = Cmax in Sprague-Dawley rat at 2 mg/kg, po and 1 mg/kg, iv; assay type: ADME, organism-based; conditions: in vivo; in short: as §2
[13] = Blood clearance in Sprague-Dawley rat at 2 mg/kg, po and 1 mg/kg, iv; assay type: ADME, organism-based; conditions: whole blood; in short: as §2
[14] = tested on: Rattus norvegicus; assay: Anxiolytic activity in rat assessed as increase in social interaction time at 0.3 mg/kg, po relative to control
[15] = organism: Rattus norvegicus; assay: Anxiolytic activity in rat assessed as increase in social interaction time relative to control; assay type: functional
In short: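 Rats were acclimated 5 days, housed singly 5 days and handled 5 min daily. Weight-matched (±5%) unfamiliar pairs got identical treatment 1 h before testing, five pairs per group. Chlordiazepoxide 5 mg/kg was the reference. Pairs were placed 15 min in a floor-gridded arena, sessions were videotaped, and social interaction time was scored.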

[16] = Plasma clearance in Sprague-Dawley rat at 1 mg/kg, po and 1 mg/kg, iv; assay type: ADME, organism-based
In short: (§3)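 Sprague-Dawley rats were dosed 1 mg/kg orally (n = 2) and 1 mg/kg iv (n = 2). Plasma concentration-time profiles were measured by LC/MS/MS and used for pharmacokinetic analysis.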

[17] = Tmax in Sprague-Dawley rat at 1 mg/kg, po and 1 mg/kg, iv; assay type: ADME, organism-based; conditions: in vivo; in short: as §3
[18] = Half life in Sprague-Dawley rat at 1 mg/kg, po and 1 mg/kg, iv; assay type: ADME, organism-based; conditions: in vivo; in short: as §3
[19] = Bioavailability in Sprague-Dawley rat at 1 mg/kg, po and 1 mg/kg, iv; assay type: ADME, organism-based; conditions: in vivo; in short: as §3
[20] = Volume of distribution in Sprague-Dawley rat at 1 mg/kg, po and 1 mg/kg, iv; assay type: ADME, organism-based; conditions: in vivo, read-out: Vss; in short: as §3
[21] = Cmax in Sprague-Dawley rat at 1 mg/kg, po and 1 mg/kg, iv; assay type: ADME, organism-based; conditions: in vivo; in short: as §3

T1 sequence (P97639 whole entry): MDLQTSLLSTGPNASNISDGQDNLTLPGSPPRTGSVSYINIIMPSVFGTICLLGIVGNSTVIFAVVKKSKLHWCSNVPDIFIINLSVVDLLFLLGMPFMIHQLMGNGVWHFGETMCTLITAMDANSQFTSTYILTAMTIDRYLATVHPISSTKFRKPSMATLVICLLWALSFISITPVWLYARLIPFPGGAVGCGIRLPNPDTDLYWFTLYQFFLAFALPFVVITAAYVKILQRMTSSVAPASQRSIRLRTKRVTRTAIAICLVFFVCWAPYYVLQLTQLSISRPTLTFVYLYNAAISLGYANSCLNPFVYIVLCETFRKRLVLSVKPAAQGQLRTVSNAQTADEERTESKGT

Row | Structure (SMILES) | Ki [1] [µM] | IC50 [2] [µM] | further results
1 | Cc1ccc(NC(=O)C(C)C)cc1C1CCN(CCCNC(=O)C(C)c2ccccc2)CC1 (single isomer, unassigned; form 2) | 0.037 | 0.13 | –
2 | CC(C)C(=O)Nc1c(F)cc(F)c(C2CCN(CCCNC(=O)C(c3ccc(F)cc3)c3ccc(F)cc3)CC2)c1F | 0.0029 | – | –
3 | Cc1ccc(NC(=O)C(C)C)cc1C1CCN(CCCNC(=O)C(O)(c2ccccc2)c2ccccc2)CC1 | 0.0006 | 0.027 | –
4 | Cc1ccc(NC(=O)C(C)C)cc1C1CCN(CCCNC(=O)C(c2ccccc2)c2ccccc2)CC1 | 0.003 | 0.027 | concentration at 4 h [3]: 13 ng/g; concentration at 1 h [4]: 69 ng/mL; concentration at 2 h [5]: 59 ng/mL; concentration at 4 h [6]: 75 ng/mL
5 | CC(C)C(=O)Nc1cccc(C2CCN(CCCCCCNC(=O)C(c3ccccc3)c3ccccc3)CC2)c1 | 0.029 | 0.6 | –
6 | CC(C)C(=O)Nc1cccc(C2CCN(CCCNC(=O)C(C)(c3ccccc3)c3ccccc3)CC2)c1 | 0.0075 | 0.14 | –
7 | Cc1ccc(NC(=O)C(C)C)cc1C1CCN(CCCNC(=O)[C@H](C)c2ccc(F)cc2)CC1 | 0.028 | 0.065 | –
8 | Cc1ccc(NC(=O)C(C)C)cc1C1CCN(CCCNC(=O)[C@@H](C)c2ccc(F)cc2)CC1 | 0.01 | 0.026 | clearance [7]: 25 mL/min/kg; half-life [8]: 4.2 h; bioavailability [9]: 81%; Vd [10]: 3.4 L/kg; Tmax [11]: 2.2 h; Cmax [12]: 305 ng/mL; clearance [13]: 55 mL/min/kg
9 | Cc1ccc(NC(=O)C(C)C)cc1C1CCN(CCCNC(=O)C(C)c2ccccc2)CC1 (single isomer, unassigned; form 1) | 0.034 | 0.068 | –
10 | CCC(C(=O)NCCCN1CCC(c2cccc(NC(=O)C(C)C)c2)CC1)(c1ccccc1)c1ccccc1 | – | 0.19 | –
11 | Cc1ccc(C2CCN(CCCNC(=O)C(c3ccccc3)c3ccccc3)CC2)cc1NC(=O)C(C)C | 0.5 | > 1 | –
12 | Cc1ccc(NC(=O)C(C)C)cc1C1CCN(CCCNC(=O)C2(c3ccc(F)cc3)CCCCC2)CC1 | 0.0019 | 0.19 | –
13 | CC(C)C(=O)Nc1cccc(C2CCN(CCCNC(=O)C(c3ccccc3)c3ccccc3)CC2)c1 | 0.0019 | 0.025 | concentration at 1 h [4]: 15 ng/mL; concentration at 2 h [5]: 12 ng/mL; concentration at 4 h [6]: 15 ng/mL
14 | CC(C)C(=O)Nc1cc(C2CCN(CCCNC(=O)C(c3ccc(F)cc3)c3ccc(F)cc3)CC2)c(F)cc1F | 0.0018 | 0.034 | clearance [7]: 40 mL/min/kg; Time [14]: 69.3 s; half-life [8]: 2.1 h; bioavailability [9]: 48%; Vd [10]: 3.6 L/kg; Activity [15]: 69.3 s; minimal effective dose ([15]; Rattus norvegicus, read-out: MED): 0.3 mg/kg; Tmax [11]: 0.6 h; Cmax [12]: 80 ng/mL; clearance [13]: 60 mL/min/kg
15 | Cc1ccc(NC(=O)C(C)C)cc1C1CCN(CCCNC(=O)C2(c3ccc(F)cc3)CCCC2)CC1 | 0.0038 | 0.044 | –
16 | CC(C)C(=O)Nc1cccc(C2CCN(CCCCCNC(=O)C(c3ccccc3)c3ccccc3)CC2)c1 | 0.047 | – | –
17 | Cc1ccc(NC(=O)C(C)C)cc1C1CCN(CCCNC(=O)C(c2ccc(F)cc2)c2ccc(F)cc2)CC1 | 0.00062 | 0.027 | –
18 | CNC1=Nc2ccc(Cl)cc2C(c2ccccc2)=[N+]([O-])C1 [CHLORDIAZEPOXIDE] | – | – | Time [14]: 85.1 s
19 | CCCCCC(C(=O)NCCCN1CCC(c2cccc(NC(=O)C(C)C)c2)CC1)(c1ccccc1)c1ccccc1 | 0.0085 | – | –
20 | CC(C)C(=O)Nc1cccc(C2CCN(CCCNC(=O)C(c3ccc(F)cc3)c3ccc(F)cc3)CC2)c1 | 0.0014 | 0.013 | –
21 | CC(C)C(=O)Nc1cccc(C2CCN(CCNC(=O)C(c3ccccc3)c3ccccc3)CC2)c1 | 0.0019 | 0.057 | –
22 | COCC1=C(C(=O)OC)[C@H](c2ccc(F)c(F)c2)N(C(=O)NCCCN2CCC(c3cccc(NC(C)=O)c3)CC2)C(=O)N1 [SNAP-7941] | 0.00025 | – | clearance [16]: 153 mL/min/kg; Tmax [17]: 4 h; half-life [18]: 1.7 h; bioavailability [19]: 6%; Vd [20]: 24 L/kg; Cmax [21]: 2.02 ng/mL
23 | CC(C)C(=O)Nc1cccc(C2CCN(CCCCNC(=O)C(c3ccccc3)c3ccccc3)CC2)c1 | 0.05 | 0.62 | –
